Results as given in ChEMBL document CHEMBL1177711, “Novel quinolizidinyl derivatives as antiarrhythmic agents: 2. Further investigation” (J Med Chem, 2010).

tested on: not listed separately; assay: Cardioprotective effect in Langendorff perfused guinea pig spontaneously beating […] assessed as intraventicular conduction time at 0.1 uM (RVb = 19 to 24 +/- 1 to 2 ms); format: functional; details: Cavia porcellus
In short: (§1)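 Whole guinea pig hearts were Langendorff-perfused and their ECG recorded at graded concentrations. Intervals read were PR (atrioventricular conduction time), QT (ventricular action potential duration) and QRS (intraventricular conduction time).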

Compared with `CCCCc1oc2ccccc2c1C(=O)c1cc(I)c(OCCN(CC)CC)c(I)c1`, `C=C[C@H]1CN2CC[C@H]1C[C@@H]2[C@@H](O)c1ccnc2ccc(OC)cc12` [QUINIDINE] is higher in intraventricular conduction time: 21 ms for the first, 31 ms for the second.

tested on: Aorta; assay: Vasorelaxant activity in potassium depolarized guinea pig aortic strip assessed as inhibition of calcium-induced contraction at 50 uM; format: functional; details: Cavia porcellus

`C=C[C@H]1CN2CC[C@H]1C[C@@H]2[C@@H](O)c1ccnc2ccc(OC)cc12` [QUINIDINE] showed an inhibition at 50 µM of 30%.

tested on: not listed separately; assay: Cardioprotective effect in Langendorff perfused guinea pig spontaneously beating […] assessed as atrioventicular conduction time at 10 uM (RVb = 50 to 55 +/- 1 to 4 ms); format: functional; details: Cavia porcellus; in short: as §1

Going from `CCCCc1oc2ccccc2c1C(=O)c1cc(I)c(OCCN(CC)CC)c(I)c1` to `C=C[C@H]1CN2CC[C@H]1C[C@@H]2[C@@H](O)c1ccnc2ccc(OC)cc12` [QUINIDINE], the AV conduction time rises from 58 ms to 70 ms.

tested on: not listed separately; assay: Cardioprotective effect in Langendorff perfused guinea pig spontaneously beating […] assessed as intraventicular conduction time at 0.01 uM (RVb = 19 to 24 +/- 1 to 2 ms); format: functional; details: Cavia porcellus; in short: as §1

First: CCCCc1oc2ccccc2c1C(=O)c1cc(I)c(OCCN(CC)CC)c(I)c1
Second: C=C[C@H]1CN2CC[C@H]1C[C@@H]2[C@@H](O)c1ccnc2ccc(OC)cc12 [QUINIDINE]
The intraventricular conduction time of the first is lower: 20 ms for the first, 27 ms for the second.

tested on: not listed separately; assay: Cardioprotective effect in Langendorff perfused guinea pig spontaneously beating […] assessed as atrioventicular conduction time at 0.1 uM (RVb = 50 to 55 +/- 1 to 4 ms); format: functional; details: Cavia porcellus; in short: as §1

Going from `CCCCc1oc2ccccc2c1C(=O)c1cc(I)c(OCCN(CC)CC)c(I)c1` to `C=C[C@H]1CN2CC[C@H]1C[C@@H]2[C@@H](O)c1ccnc2ccc(OC)cc12` [QUINIDINE], the AV conduction time rises from 55 ms to 57 ms.

tested on: not listed separately; assay: Cardioprotective effect in Langendorff perfused guinea pig spontaneously beating […] assessed as atrioventicular conduction time at 0.001 uM (RVb = 50 to 55 +/- 1 to 4 ms); format: functional; details: Cavia porcellus; in short: as §1

Compared with `CCCCc1oc2ccccc2c1C(=O)c1cc(I)c(OCCN(CC)CC)c(I)c1`, `C=C[C@H]1CN2CC[C@H]1C[C@@H]2[C@@H](O)c1ccnc2ccc(OC)cc12` [QUINIDINE] is lower in AV conduction time: 54 ms for the first, 53 ms for the second.

tested on: not listed separately; assay: Cardioprotective effect in Langendorff perfused guinea pig spontaneously beating […] assessed as atrioventicular conduction time at 1 uM (RVb = 50 to 55 +/- 1 to 4 ms); format: functional; details: Cavia porcellus; in short: as §1

Going from `CCCCc1oc2ccccc2c1C(=O)c1cc(I)c(OCCN(CC)CC)c(I)c1` to `C=C[C@H]1CN2CC[C@H]1C[C@@H]2[C@@H](O)c1ccnc2ccc(OC)cc12` [QUINIDINE], the AV conduction time rises from 56 ms to 60 ms.

tested on: not listed separately; assay: Cardioprotective effect in Langendorff perfused guinea pig spontaneously beating […] assessed as intraventicular conduction time at 1 uM (RVb = 19 to 24 +/- 1 to 2 ms); format: functional; details: Cavia porcellus; in short: as §1

Going from `CCCCc1oc2ccccc2c1C(=O)c1cc(I)c(OCCN(CC)CC)c(I)c1` to `C=C[C@H]1CN2CC[C@H]1C[C@@H]2[C@@H](O)c1ccnc2ccc(OC)cc12` [QUINIDINE], the intraventricular conduction time rises from 22 ms to 35 ms.

tested on: not listed separately; assay: Cardioprotective effect in Langendorff perfused guinea pig spontaneously beating […] assessed as intraventicular conduction time at 0.001 uM (RVb = 19 to 24 +/- 1 to 2 ms); format: functional; details: Cavia porcellus; in short: as §1

Compared with `CCCCc1oc2ccccc2c1C(=O)c1cc(I)c(OCCN(CC)CC)c(I)c1`, `C=C[C@H]1CN2CC[C@H]1C[C@@H]2[C@@H](O)c1ccnc2ccc(OC)cc12` [QUINIDINE] is higher in intraventricular conduction time: 20 ms for the first, 25 ms for the second.

tested on: not listed separately; assay: Cardioprotective effect in Langendorff perfused guinea pig spontaneously beating […] assessed as atrioventicular conduction time at 0.01 uM (RVb = 50 to 55 +/- 1 to 4 ms); format: functional; details: Cavia porcellus; in short: as §1

Compared with `CCCCc1oc2ccccc2c1C(=O)c1cc(I)c(OCCN(CC)CC)c(I)c1`, `C=C[C@H]1CN2CC[C@H]1C[C@@H]2[C@@H](O)c1ccnc2ccc(OC)cc12` [QUINIDINE] is lower in AV conduction time: 55 ms for the first, 54 ms for the second.

tested on: not listed separately; assay: Cardioprotective effect in Langendorff perfused guinea pig spontaneously beating […] assessed as intraventicular conduction time at 10 uM (RVb = 19 to 24 +/- 1 to 2 ms); format: functional; details: Cavia porcellus; in short: as §1

First: CCCCc1oc2ccccc2c1C(=O)c1cc(I)c(OCCN(CC)CC)c(I)c1
Second: C=C[C@H]1CN2CC[C@H]1C[C@@H]2[C@@H](O)c1ccnc2ccc(OC)cc12 [QUINIDINE]
The intraventricular conduction time of the first is lower: 24 ms for the first, 39 ms for the second.
